Reference: ChEMBL document CHEMBL2311362, “Fragment-based discovery of novel and selective mPGES-1 inhibitors Part 1: identification of sulfonamido-1,2,3-triazole-4,5-dicarboxylic acid” (Bioorg Med Chem Lett, 2013)
The source made the active and inactive calls. The rule behind the calls is not given here.

How the values were obtained:
Prostaglandin E synthase = target: T1, Prostaglandin E synthase (Homo sapiens, UniProt O14684); experiment: Inhibition of mPGES1 (unknown origin) using PGH2 as substrate incubated for 30 mins prior to substrate addition by PGH2-coupled spectrophotometric analysis
T1 sequence (O14684 whole entry): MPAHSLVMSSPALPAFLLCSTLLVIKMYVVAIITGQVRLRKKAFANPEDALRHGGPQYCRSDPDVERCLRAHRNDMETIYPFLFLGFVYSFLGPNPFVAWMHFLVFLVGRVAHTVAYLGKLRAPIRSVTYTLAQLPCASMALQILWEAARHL
Procedure, shortened: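 Two-enzyme coupled assay. 110 nM mPGES-1 and 220 nM 15-PGDH in 200 µL buffer (50 mM Tris-HCl pH 7.5, 50 µM PMA, 2 mM reduced glutathione, 1 mM NAD+, 0.1 mM DTT), compound added in 1 µL DMSO, preincubated 30 min. Started with cold PGH2 (14 µM final). NADH read by fluorescence, excitation 340 nm, emission 468 nm. IC50 from varying concentrations.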

[1] = target: T2, Prostaglandin G/H synthase 2 (Homo sapiens) (UniProt P35354); experiment: Inhibition of human recombinant COX2 using arachidonic acid as substrate at 1 mM incubated for 10 mins prior to substrate addition measured for 2 mins by enzyme immunoassay
T2 sequence (whole entry): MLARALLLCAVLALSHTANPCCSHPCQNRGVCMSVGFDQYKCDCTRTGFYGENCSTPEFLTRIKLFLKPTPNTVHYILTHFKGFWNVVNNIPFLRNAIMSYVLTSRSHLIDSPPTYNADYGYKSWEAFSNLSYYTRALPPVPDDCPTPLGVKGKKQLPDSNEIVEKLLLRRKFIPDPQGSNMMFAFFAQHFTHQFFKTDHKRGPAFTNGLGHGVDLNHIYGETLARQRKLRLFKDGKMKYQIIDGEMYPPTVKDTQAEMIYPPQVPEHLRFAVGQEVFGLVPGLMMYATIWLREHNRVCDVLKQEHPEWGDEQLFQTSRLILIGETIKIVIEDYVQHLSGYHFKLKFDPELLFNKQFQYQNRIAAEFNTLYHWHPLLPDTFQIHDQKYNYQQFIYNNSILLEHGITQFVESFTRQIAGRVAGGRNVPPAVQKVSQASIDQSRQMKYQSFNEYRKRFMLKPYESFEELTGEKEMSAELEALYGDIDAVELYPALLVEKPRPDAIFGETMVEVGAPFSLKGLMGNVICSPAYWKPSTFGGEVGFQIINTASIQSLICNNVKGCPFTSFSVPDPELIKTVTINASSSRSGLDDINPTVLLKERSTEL

[2] = target: T3, Prostaglandin E synthase (Homo sapiens) (UniProt O14684); experiment: Inhibition of human recombinant mPGES1 using PGH2 as substrate at 10 uM incubated for 5 mins prior to substrate addition measured after 5 mins by HPLC analysis in presence of triton-X-100
T3 sequence (whole entry): T1 sequence (O14684 whole entry)
Procedure, shortened: (§1)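 mPGES-1 inhibition measured at 10 µM test compound, run with and without 0.1% Triton X-100, following a previously published protocol. Reported as % inhibition.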

[3] = target: T3, Prostaglandin E synthase (Homo sapiens); experiment: Ratio of MK886 IC50 to compound IC50 for mPGES1 (unknown origin)
[4] = Selectivity index, ratio of IC50 for ovine COX1 to IC50 for mPGES1 (unknown origin)
[5] = target: T4, Prostaglandin G/H synthase 1 (Ovis aries) (UniProt P05979); experiment: Inhibition of ovine COX1 using PGH2 as substrate at 1 mM incubated for 10 mins prior to substrate addition measured for 2 mins by enzyme immunoassay; conditions: in the assay text read “arachidonic acid” for “PGH2”
T4 sequence (whole entry): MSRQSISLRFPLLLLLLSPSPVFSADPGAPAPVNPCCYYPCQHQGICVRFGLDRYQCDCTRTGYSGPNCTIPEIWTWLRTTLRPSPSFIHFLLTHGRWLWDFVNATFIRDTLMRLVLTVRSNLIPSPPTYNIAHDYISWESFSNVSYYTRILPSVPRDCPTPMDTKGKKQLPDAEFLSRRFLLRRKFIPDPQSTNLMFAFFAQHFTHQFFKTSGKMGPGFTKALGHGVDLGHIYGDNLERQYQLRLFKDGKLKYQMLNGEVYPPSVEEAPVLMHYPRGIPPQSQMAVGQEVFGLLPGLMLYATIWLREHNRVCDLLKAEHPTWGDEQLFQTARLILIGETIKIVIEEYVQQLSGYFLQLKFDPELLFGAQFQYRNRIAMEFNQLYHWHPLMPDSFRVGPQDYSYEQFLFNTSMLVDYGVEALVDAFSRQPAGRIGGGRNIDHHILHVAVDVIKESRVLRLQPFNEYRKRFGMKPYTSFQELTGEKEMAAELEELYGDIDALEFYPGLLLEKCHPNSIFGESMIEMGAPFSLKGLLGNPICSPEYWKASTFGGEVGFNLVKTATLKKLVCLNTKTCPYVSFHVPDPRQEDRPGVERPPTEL
Procedure, shortened: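 COX-1 (purified ovine) or COX-2 (purified human recombinant) preincubated with test compound 10 min at 37 °C, then tested at 1 mM. Prostanoid product quantified by enzyme immunoassay with a broadly specific antibody that binds all major prostaglandins (COX inhibitor screening kit).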

[6] = target: T3, Prostaglandin E synthase (Homo sapiens); experiment: Inhibition of human recombinant mPGES1 using PGH2 as substrate at 10 uM incubated for 5 mins prior to substrate addition measured after 5 mins by HPLC analysis; procedure, shortened: as §1
[7] = Inhibition of rat mPGES1 expressed in CHOK21 cells using [3H]PGH2 as substrate by radio-HPLC analysis; assay type: cell-based

## O=C(O)c1nnn(CCNS(=O)(=O)c2cccc(C(F)(F)F)c2)c1C(=O)O
Prostaglandin E synthase
  IC50: 4.4 µM

## CN(CCn1nnc(C(=O)O)c1C(=O)O)S(=O)(=O)c1ccccc1
Prostaglandin E synthase
  IC50: 4 µM

## CCS(=O)(=O)NCCn1nnc(C(=O)O)c1C(=O)O
Prostaglandin E synthase
  IC50: 9.7 µM

## CCCN(CCn1nnc(C(=O)O)c1C(=O)O)S(=O)(=O)c1ccc(C)cc1
Prostaglandin E synthase
  IC50: 3.8 µM

## Cc1ccc(S(=O)(=O)NCCCn2nnc(C(=O)O)c2C(=O)O)cc1
Prostaglandin E synthase
  IC50: 6.3 µM

## O=C(O)c1nnn(CCNS(=O)(=O)c2ccccc2C(F)(F)F)c1C(=O)O
Prostaglandin E synthase
  IC50: 3.3 µM

## NC(=O)c1nnn(CCNS(=O)(=O)c2ccccc2)c1C(N)=O
Prostaglandin E synthase
  IC50: 23.3 µM

## CS(=O)(=O)NCCn1nnc(C(=O)O)c1C(=O)O
Prostaglandin E synthase
  IC50: 10.3 µM

## Cc1ccc(S(=O)(=O)NCn2nnc(C(=O)O)c2C(=O)O)cc1
Prostaglandin E synthase
  IC50: 6.9 µM

## Cc1ccc(S(=O)(=O)NCCn2nnc(C(=O)O)c2C(=O)O)cc1
Prostaglandin E synthase
  IC50: 4.2 µM

## O=C(O)c1nnn(CCN(c2ccccc2)S(=O)(=O)c2ccccc2)c1C(=O)O
[1]
  inhibition: inactive
Prostaglandin E synthase
  IC50: 1.1 µM
[2]
  inhibition: 18.1%
[3]
  Ratio IC50: 3.5
[4]
  Ratio IC50: 1000
[5]
  inhibition: 50%
[6]
  inhibition: 69.1%

## COC(=O)c1nnn(CCNS(=O)(=O)c2ccccc2)c1C(=O)OC
Prostaglandin E synthase
  IC50: 12.9 µM

## CC(C)c1ccc2c(c1)c(SC(C)(C)C)c(CC(C)(C)C(=O)O)n2Cc1ccc(Cl)cc1
[7]
  IC50: 3.2 µM

## O=C(O)c1nnn(CCNS(=O)(=O)c2ccccc2)c1C(=O)O
Prostaglandin E synthase
  IC50: 4.1 µM
